Data from article PMC3215888 (Cancer Chemotherapy and Pharmacology, 2011).
pIC50: −log10 of the molar value. Where “and” joins values, the source holds several entries; their conditions need not be identical. Equal entries are not always repeated. Where two headings read alike, the source gives them in different places.

Assays:
[1] = system: CHLA-9 Ewing sarcoma cell line; test: DIMSCAN in vitro testing, 96 h; assay type: cell-based; conditions: for pIC50: 96 h
Procedure, shortened: (§1)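 Neuroblastoma and Ewing sarcoma lines, STR-verified and maintained as in the originators' reports. Exposed for 96 h to test compound (DMSO stock diluted in medium) at 1 nM–10 μM. Viable cells quantified by fluorescein diacetate fluorescence with DIMSCAN digital image microscopy. Absolute IC50 = concentration giving 50% growth inhibition vs controls. Relative IC50 = concentration giving 50% of the maximum inhibitory effect.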

[2] = system: CHLA-10 Ewing sarcoma cell line; test: DIMSCAN in vitro testing, 96 h; assay type: cell-based; conditions: for pIC50: 96 h
Procedure, shortened: as §1

[3] = system: COG-E-352 Ewing sarcoma cell line; test: DIMSCAN in vitro testing, 96 h; assay type: cell-based; conditions: for pIC50: 96 h
Procedure, shortened: as §1

[4] = system: CHLA-122 neuroblastoma cell line; test: DIMSCAN in vitro testing, 96 h; assay type: cell-based; conditions: for pIC50: Neuroblastoma cell, 96 h
Procedure, shortened: as §1

[5] = system: CHLA-140 neuroblastoma cell line; test: DIMSCAN in vitro testing, 96 h; assay type: cell-based; conditions: for pIC50: Neuroblastoma cell, 96 h
Procedure, shortened: as §1

[6] = system: LA–N-6 neuroblastoma cell line; test: DIMSCAN in vitro testing, 96 h; assay type: cell-based; conditions: for pIC50: Neuroblastoma cell, 96 h
Procedure, shortened: as §1

[7] = system: SK-N-BE(1) neuroblastoma cell line; test: DIMSCAN in vitro testing, 96 h; assay type: cell-based; conditions: for pIC50: Neuroblastoma cell, 96 h
[8] = system: SK-N-BE(2) neuroblastoma cell line; test: DIMSCAN in vitro testing, 96 h; assay type: cell-based; conditions: minimum T/C
Procedure, shortened: as §1

[9] = system: SMS-SAN neuroblastoma cell line; test: DIMSCAN in vitro testing, 96 h; assay type: cell-based; conditions: for pIC50: Neuroblastoma cell, 96 h
Procedure, shortened: as §1

Ewing sarcoma cell lines = test: DIMSCAN in vitro testing, 96 h, Ewing panel; assay type: cell-based
Procedure, shortened: as §1

KT-10 Wilms xenograft = assay type: in vivo, mice
Procedure, shortened: (§2)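 Female CB17 scid mice bearing subcutaneous tumors, 10 per group. Dosed by oral gavage twice daily, 5 days weekly for 6 weeks, at 20.8, 10.4, 5.2 or 2.6 mg/kg, in 10% 2-hydroxypropyl-β-cyclodextrin/1% sodium bicarbonate. Event = quadrupled tumor volume; EFS by Kaplan–Meier, exact log-rank test. Per-mouse scores PD/SD/PR (≥50% regression)/CR (<0.10 cm3)/MCR; group median reported. PR, CR and MCR count as objective responses.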

[10] = system: NB-1771 Neuroblastoma xenograft; assay type: in vivo, mice
Procedure, shortened: as §2

[11] = system: ALL-8 ALL T-cell xenograft; test: ALL xenograft; assay type: in vivo, mice
Procedure, shortened: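 Female NOD/scid mice inoculated intravenously with leukemia cells, 8 per group. Test compound suspended in 10% 2-hydroxypropyl-β-cyclodextrin/1% sodium bicarbonate in water. Given by oral gavage twice daily, 5 days weekly for 3 weeks, at 20.8, 10.4, 5.2 or 2.6 mg/kg. Blood %hCD45 of leukocytes tracked; event = hCD45 reaching 25%. EFS by Kaplan–Meier, exact log-rank vs controls. Median group response from individual scores.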

[12] = system: PPTP in vivo xenograft models; test: Objective responses by AURKA copy number; set-up: species or system mice; conditions: MTD
[13] = system: Aurora kinase A mutation (T217D); conditions: cited from earlier work

## COc1cc(Nc2ncc3c(n2)-c2ccc(Cl)cc2C(c2c(F)cccc2OC)=NC3)ccc1C(=O)O [MLN8237]
[1]; read-out: Absolute IC50
  pIC50: 7.74
[1]; read-out: Relative IC50
  pIC50: 7.80
[1]; CHLA-9, minimum T/C
  Ymin: 4.2%
[2]; read-out: Absolute IC50
  pIC50: 7.22
[2]; read-out: Relative IC50
  pIC50: 7.25
[2]; CHLA-10, minimum T/C
  Ymin: 4.7%
[3]; read-out: Absolute IC50
  pIC50: 7.37
[3]; read-out: Relative IC50
  pIC50: 7.46
[3]; COG-E-352, minimum T/C
  Ymin: 11.4%
[4]; CHLA-122, minimum T/C
  Ymin: 0.6%
[4]; read-out: Absolute IC50
  pIC50: 7.72
[4]; read-out: Relative IC50
  pIC50: 7.77
[5]; CHLA-140, minimum T/C
  Ymin: 29.4%
[5]; read-out: Absolute IC50
  pIC50: 7.59
[5]; read-out: Relative IC50
  pIC50: 7.85
[6]; LA–N-6, minimum T/C
  Ymin: 32.1%
[6]; read-out: Absolute IC50
  pIC50: 7.27
[6]; read-out: Relative IC50
  pIC50: 7.51
[7]; read-out: Absolute IC50
  pIC50: 7.55
[7]; read-out: Relative IC50
  pIC50: 7.62
[7]; SK-N-BE(1), minimum T/C
  Ymin: 4.0%
[8]
  Ymin: 16.5%
[9]; read-out: Absolute IC50
  pIC50: 7.70
[9]; read-out: Relative IC50
  pIC50: 7.74
[9]; SMS-SAN, minimum T/C
  Ymin: 5.9%
Ewing sarcoma cell lines; median of Ewing panel
  median Ymin, Ewing cell lines: 11.4%
Ewing sarcoma cell lines; read-out: relative IC50 values, Ewing sarcoma cell lines
  pIC50: 7.24
KT-10 Wilms xenograft; 2.6 mg/kg
  EFS T/C: 1.0
  EFS activity: Low
  Estimate of median time to event: 9.6 days
  Median group response: PD1 (if the TGD value ≤1.5, that mouse was considered PD1)
  Response activity: Low
  Tumor volume T/C: 0.84
  Median RTV/hCD45 at end of study: >4
KT-10 Wilms xenograft; 5.2 mg/kg
  EFS T/C: 1.7
  EFS activity: Low
  Estimate of median time to event: 16.0 days
  Median group response: PD2 (if the TGD value >1.5, the mouse was considered PD2)
  Response activity: Int
  Tumor volume T/C: 0.71
  Median RTV/hCD45 at end of study: >4
KT-10 Wilms xenograft; 10.4 mg/kg
  EFS T/C: 1.5
  EFS activity: Low
  Estimate of median time to event: 14.6 days
  Median group response: PD1 (if the TGD value ≤1.5, that mouse was considered PD1)
  Response activity: Low
  Tumor volume T/C: 0.53
  Median RTV/hCD45 at end of study: >4
KT-10 Wilms xenograft; 20.8 mg/kg
  EFS T/C: >4.4
  EFS activity: High
  Median group response: MCR
  Response activity: High
  Tumor volume T/C: 0.35
  Median RTV/hCD45 at end of study: 0.0
[10]; 2.6 mg/kg
  EFS T/C: 1.9
  EFS activity: Low
  Estimate of median time to event: 38.2 days
  Median group response: PD2 (if the TGD value >1.5, the mouse was considered PD2)
  Response activity: Int
  Tumor volume T/C: 0.38
  Median RTV/hCD45 at end of study: >4
[10]; 5.2 mg/kg
  EFS T/C: >2.1
  EFS activity: Int
  Median group response: PD2 (if the TGD value >1.5, the mouse was considered PD2)
  Response activity: Int
  Tumor volume T/C: 0.38
  Median RTV/hCD45 at end of study: 2.2
[10]; 10.4 mg/kg
  EFS T/C: >2.1
  EFS activity: High
  Median group response: MCR
  Response activity: High
  Tumor volume T/C: 0.08
  Median RTV/hCD45 at end of study: 0.0
[10]; 20.8 mg/kg
  EFS T/C: >2.1
  EFS activity: High
  Median group response: MCR
  Response activity: High
  Tumor volume T/C: 0.02
  Median RTV/hCD45 at end of study: 0.0
[11]; 2.6 mg/kg
  EFS T/C: 1.8
  EFS activity: Low
  Estimate of median time to event: 23.0 days
  Median group response: PD2 (if the TGD value >1.5, the mouse was considered PD2)
  Response activity: Int
  Median RTV/hCD45 at end of study: >25%
[11]; 5.2 mg/kg
  EFS T/C: 2.5
  EFS activity: Int
  Estimate of median time to event: 31.6 days
  Response activity: High
  Median RTV/hCD45 at end of study: >25%
[11]; 10.4 mg/kg
  EFS T/C: >3.3
  EFS activity: Int
  Response activity: High
  Median RTV/hCD45 at end of study: 6.2%
[11]; 20.8 mg/kg
  EFS T/C: >3.3
  EFS activity: High
  Median group response: MCR
  Response activity: High
  Median RTV/hCD45 at end of study: 0.2%
[12]
  objective responses in tumors with decreased AURKA copy number: 5/8
  objective responses in tumors with increased AURKA gene copy number: 2/14 and 2
[13]
  inhibition of Aurora kinase A T217D mutant: impervious
